Experimental data collected from several papers.
Each line is one published result; the experiments were not run side by side.
Melanocortin receptor 5: Melanocortin receptor 5 (Mus musculus, UniProt P41149)
GRM4: Metabotropic glutamate receptor 4 (GRM4, Homo sapiens, UniProt Q14833)
Ppara: Peroxisome proliferator-activated receptor alpha (Ppara, Mus musculus, UniProt P23204)

SMILES | target | assay | EC50 [µM]
C[C@@H]1NC(=O)[C@H](CCCNC(=N)N)NC(=O)[C@H](Cc2ccccc2)NC(=O)[C@H](Cc2ccccc2)NC(=O)[C@H](CCCNC(=N)N)NC(=O)[C@@H]2CCCN2C(=O)[C@H]2CCCN2C(=O)[C@H](Cc2ccccc2)NC1=O | Melanocortin receptor 5 | reporter gene, agonist | > 100
O=C(Nc1ccc(N2C(=O)c3ccccc3C2=O)c(Cl)c1)c1ncccc1Cl | Metabotropic glutamate receptor 1 (GRM1, Homo sapiens, UniProt Q13255) | calcium signal, positive allosteric modulator | 1.26
CCN(C(=O)C1CCN(S(=O)(=O)c2ccc3[nH]ncc3c2)CC1)[C@H](C)c1ccccc1 | Muscarinic acetylcholine receptor M4 (CHRM4, Homo sapiens, UniProt P08173) | calcium signal, agonist | > 30
CSCC[C@H](N)C(=O)NCC(=O)N[C@@H](Cc1c[nH]cn1)C(=O)N[C@@H](Cc1ccccc1)C(=O)N[C@@H](CCCNC(=N)N)C(=O)N[C@@H](Cc1c[nH]c2ccccc12)C(=O)O | Melanocortin receptor 5 | reporter gene, agonist | 4.43
COc1ccc(-c2nsc(NC(=O)[C@@H]3C[C@H]3C)c2C)cc1 | GRM4 | calcium signal, agonist | > 25
CC(C)(Oc1ccc(C(=O)c2ccc(Cl)cc2)cc1)C(=O)O | Ppara | reporter gene, agonist, luciferase | 35.8
CCCC[C@H](NC(=O)[C@@H](NC(=O)[C@@H](N)Cc1ccc(O)cc1)C(C)C)C(=O)NCC(=O)N[C@@H](Cc1c[nH]cn1)C(=O)N[C@@H](Cc1ccccc1)C(=O)N[C@@H](CCCN=C(N)N)C(=O)N[C@@H](Cc1c[nH]c2ccccc12)C(=O)N[C@@H](CC(=O)O)C(=O)N[C@@H](CCCN=C(N)N)C(=O)N[C@@H](Cc1ccccc1)C(=O)NCC(=O)O | Melanocortin receptor 5 | reporter gene, agonist | 0.14
COC(=O)c1ccc(-n2c(C)cc(C(=O)CSc3ccc(NC(C)=O)cc3)c2C)cc1 | GRM4 | calcium signal, positive allosteric modulator | 3.31
N=C(N)NCCC[C@H](NC(=O)[C@@H](N)CC(=O)O)C(=O)N[C@@H](Cc1ccccc1)C(=O)NCC(=O)O | Melanocortin receptor 5 | reporter gene, agonist | > 100
Cc1nc(-c2ccc(C(F)(F)F)cc2)sc1C(=O)NCc1ccc(OC(C)(C)C(=O)O)cc1 | Ppara | reporter gene, agonist, luciferase | 0.098
